Test results as given in ChEMBL document CHEMBL1154674, “Synthesis and evaluation of three 18F-labeled aminophenylbenzothiazoles as amyloid imaging agents” (J Med Chem, 2009).
Blank lines part the entries; values can stand above or below the molecule they belong to.

Legend:
Type in all cases: ADME, organism-based, Macaca mulatta
[1] = Drug level in normal rhesus monkey cerebellum assessed as standard uptake value at 81.2 MBq, iv after 57.5 mins by microPET; conditions: in vivo
How it was run: (§1)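 One normal rhesus monkey, each tracer given iv via the vena saphena (81.2, 96.3 or 109.4 MBq), with 1 day between tracer injections. Dynamic brain μPET over 180 min used frames of 5 × 60 s, 5 × 120 s, 9 × 300 s and 12 × 600 s. Images were reconstructed by filtered back projection with a RAMP filter. Regional time-activity curves were expressed as SUV.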

[2] = Drug level in normal rhesus monkey thalamus assessed as standard uptake value at 81.2 MBq, iv after 115 mins by microPET; conditions: in vivo
[3] = Drug level in normal rhesus monkey frontal cortex assessed as standard uptake value at 81.2 MBq, iv after 32.5 mins by microPET; conditions: in vivo
[4] = Drug level in normal rhesus monkey parietal cortex assessed as standard uptake value at 81.2 MBq, iv after 155 mins by microPET; conditions: in vivo
[5] = Drug level in normal rhesus monkey frontal cortex assessed as standard uptake value at 81.2 MBq, iv after 17.5 mins by microPET; conditions: in vivo
[6] = Drug level in normal rhesus monkey frontal cortex assessed as standard uptake value at 81.2 MBq, iv after 105 mins by microPET; conditions: in vivo, 1.75 h
How it was run: (§2)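 Single normal rhesus monkey; each tracer given iv via the vena saphena, with 1 day between tracer injections. Dynamic μPET ran 180 min (5×60 s, 5×120 s, 9×300 s, 12×600 s). Images were reconstructed by filtered back projection with a RAMP filter. Regional time-activity curves were expressed as SUV.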

[7] = Drug level in normal rhesus monkey frontal cortex assessed as standard uptake value at 81.2 MBq, iv after 1.5 mins by microPET; conditions: in vivo, 0.025 h; how it was run: as §2
[8] = Drug level in normal rhesus monkey parietal cortex assessed as standard uptake value at 81.2 MBq, iv after 105 mins by microPET; conditions: in vivo, 1.75 h
[9] = Drug level in normal rhesus monkey pons assessed as standard uptake value at 81.2 MBq, iv after 145 mins by microPET; conditions: in vivo
[10] = Drug level in normal rhesus monkey cerebellum assessed as standard uptake value at 81.2 MBq, iv after 165 mins by microPET; conditions: in vivo, 2.75 h; how it was run: as §1
[11] = Drug level in normal rhesus monkey frontal cortex assessed as standard uptake value at 81.2 MBq, iv after 0.5 mins by microPET; conditions: in vivo; how it was run: as §2
[12] = Drug level in normal rhesus monkey cerebellum assessed as standard uptake value at 81.2 MBq, iv after 14 mins by microPET; conditions: in vivo; how it was run: as §1
[13] = Drug level in normal rhesus monkey pons assessed as standard uptake value at 96.3 MBq, iv after 1.5 mins by microPET; conditions: in vivo, 0.025 h
[14] = Drug level in normal rhesus monkey cerebellum assessed as standard uptake value at 96.3 MBq, iv after 165 mins by microPET; conditions: in vivo, 2.75 h; how it was run: as §1
[15] = Drug level in normal rhesus monkey white matter assessed as standard uptake value at 96.3 MBq, iv after 4.5 mins by microPET; conditions: in vivo, 0.075 h
[16] = Drug level in normal rhesus monkey thalamus assessed as standard uptake value at 96.3 MBq, iv after 155 mins by microPET; conditions: in vivo
[17] = Drug level in normal rhesus monkey parietal cortex assessed as standard uptake value at 96.3 MBq, iv after 0.5 mins by microPET; conditions: in vivo
[18] = Drug level in normal rhesus monkey white matter assessed as standard uptake value at 96.3 MBq, iv after 8 mins by microPET; conditions: in vivo
[19] = Drug level in normal rhesus monkey pons assessed as standard uptake value at 109.4 MBq, iv after 12.5 mins by microPET; conditions: in vivo
[20] = Drug level in normal rhesus monkey white matter assessed as standard uptake value at 109.4 MBq, iv after 52.5 mins by microPET; conditions: in vivo, 0.875 h
[21] = Drug level in normal rhesus monkey thalamus assessed as standard uptake value at 109.4 MBq, iv after 111 mins by microPET; conditions: in vivo
[22] = Drug level in normal rhesus monkey pons assessed as standard uptake value at 109.4 MBq, iv after 3.5 mins by microPET; conditions: in vivo
[23] = Drug level in normal rhesus monkey frontal cortex assessed as standard uptake value at 109.4 MBq, iv after 15.5 mins by microPET; conditions: in vivo
[24] = Drug level in normal rhesus monkey cerebellum assessed as standard uptake value at 109.4 MBq, iv after 0.625 mins by microPET; conditions: in vivo, 38 s
[25] = Drug level in normal rhesus monkey frontal cortex assessed as standard uptake value at 109.4 MBq, iv after 1.5 mins by microPET; conditions: in vivo, 0.025 h; how it was run: as §1
[26] = Drug level in normal rhesus monkey pons assessed as standard uptake value at 109.4 MBq, iv after 47.5 mins by microPET; conditions: in vivo
[27] = Drug level in normal rhesus monkey cerebellum assessed as standard uptake value at 109.4 MBq, iv after 81 mins by microPET; conditions: in vivo, 1.35 h
[28] = Drug level in normal rhesus monkey pons assessed as standard uptake value at 109.4 MBq, iv after 0.875 mins by microPET; conditions: in vivo, 52 s
[29] = Drug level in normal rhesus monkey thalamus assessed as standard uptake value at 109.4 MBq, iv after 12.5 mins by microPET; conditions: in vivo
[30] = Drug level in normal rhesus monkey frontal cortex assessed as standard uptake value at 152.9 MBq, iv after 8 mins by microPET; conditions: in vivo
How it was run: (§3)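 Single normal rhesus monkey; tracer given iv via the vena saphena, 1 day apart from the other tracer injections. Dynamic μPET ran 90 min (5×60 s, 5×120 s, 9×300 s, 3×600 s). Images were reconstructed by filtered back projection with a RAMP filter. Regional time-activity curves were expressed as SUV.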

[31] = Drug level in normal rhesus monkey parietal cortex assessed as standard uptake value at 152.9 MBq, iv after 27.5 mins by microPET; conditions: in vivo
[32] = Drug level in normal rhesus monkey white matter assessed as standard uptake value at 152.9 MBq, iv after 32.5 mins by microPET; conditions: in vivo
[33] = Drug level in normal rhesus monkey pons assessed as standard uptake value at 152.9 MBq, iv after 27.5 mins by microPET; conditions: in vivo
[34] = Drug level in normal rhesus monkey cerebellum assessed as standard uptake value at 152.9 MBq, iv after 75 mins by microPET; conditions: in vivo, 1.25 h; how it was run: as §3
[35] = Drug level in normal rhesus monkey white matter assessed as standard uptake value at 152.9 MBq, iv after 6 mins by microPET; conditions: in vivo, 0.1 h
[36] = Drug level in normal rhesus monkey parietal cortex assessed as standard uptake value at 152.9 MBq, iv after 12 mins by microPET; conditions: in vivo, 0.2 h
[37] = Drug level in normal rhesus monkey thalamus assessed as standard uptake value at 152.9 MBq, iv after 42.5 mins by microPET; conditions: in vivo
[38] = Drug level in normal rhesus monkey white matter assessed as standard uptake value at 152.9 MBq, iv after 47.5 mins by microPET; conditions: in vivo

- SUV [1]: 2.522
- SUV [2]: 5.209
- SUV [3]: 5.574
- SUV [4]: 2.662
- SUV [5]: 5.789
- SUV [6]: 4.68
- SUV [7]: 3.245
- SUV [8]: 2.784
- SUV [9]: 5.067
- SUV [10]: 1.585
- SUV [11]: 0.756
- SUV [12]: 2.614
Compound: CNc1ccc2nc(-c3ccc([18F])cc3)sc2c1

- SUV [13]: 0.8
- SUV [14]: 0.79
- SUV [15]: 1.22
- SUV [16]: 1.92
- SUV [17]: 0.65
- SUV [18]: 1.16
Compound: CN(C)c1ccc2nc(-c3ccc([18F])cc3)sc2c1

- SUV [19]: 4.65
- SUV [20]: 3.54
- SUV [21]: 4.72
- SUV [22]: 3.33
- SUV [23]: 5.08
- SUV [24]: 2.19
- SUV [25]: 3.35
- SUV [26]: 4.7
- SUV [27]: 2.87
- SUV [28]: 1.85
- SUV [29]: 5.39
Compound: Nc1ccc2nc(-c3ccc([18F])cc3)sc2c1

- SUV [30]: 2.29
- SUV [31]: 1.221
- SUV [32]: 1.12
- SUV [33]: 1.583
- SUV [34]: 0.665
- SUV [35]: 1.364
- SUV [36]: 2.062
- SUV [37]: 1.223
- SUV [38]: 0.943
Compound: [11CH3]Nc1ccc(-c2nc3ccc(O)cc3s2)cc1 [PITTSBURGH COMPOUND B]
